In ChEMBL document CHEMBL1944562, “Design, synthesis of some new (2-aminothiazol-4-yl)methylester derivatives as possible antimicrobial and antitubercular agents” (2012):
Converted amounts (≈) assume the structure as drawn.

Legend:
Type in all cases: functional
Escherichia coli [1] = experiment: Antibacterial activity against Escherichia coli ATCC 25922 after 16 to 18 hrs by […]
Aspergillus flavus [2] = experiment: Antifungal activity against Aspergillus flavus NCIM N0.524 after 3 to 4 days by serial plate dilution method
Candida albicans [3] = experiment: Antifungal activity against Candida albicans after 3 to 4 days by serial plate dilution method
[4] = system: Mycobacterium tuberculosis; experiment: Antitubercular activity against Mycobacterium tuberculosis H37Rv after 7 days by resazurin assay; conditions: 168 h
Procedure, shortened: (§1)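 M. tuberculosis H37Rv ATCC 27294 grown in Middlebrook 7H9 broth with 10% OADC and adjusted to McFarland 2. Culture was diluted 1:4 into fresh medium. Compounds came from 2 mg/mL DMF stocks, screened first at 1, 10 and 100, then at 0.3125–5. DMF-only controls were included. After 7 days at 37 °C, 0.01% resazurin was added; a blue-to-pink change marked growth, and the MIC was read.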

Staphylococcus aureus [5] = experiment: Antibacterial activity against Staphylococcus aureus ATCC 25923 at […] after 3 to 4 days
Procedure, shortened: (§2)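 Agar well diffusion on seeded agar plates, 20 mL agar per dish, dried 1 h at 37 °C. Wells punched and loaded with test compound in DMSO at its MIC. DMSO-only control. Plates run in triplicate and kept 3-4 days at 37 °C. Inhibition zone diameter measured.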

Klebsiella pneumoniae [6] = experiment: Antibacterial activity against Klebsiella pneumoniae after 16 to 18 hrs by […]
Pseudomonas aeruginosa [7] = experiment: Antibacterial activity against Pseudomonas aeruginosa ATCC 27853 at MIC after 3 to 4 days; procedure, shortened: as §2
Aspergillus fumigatus [8] = experiment: Antifungal activity against Aspergillus fumigatus NCIM N0.902 at MIC after 3 to 4 days
Procedure, shortened: (§3)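 Fungal suspension made by transferring a loopful of culture to 3 mL saline and seeding agar plates, 20 mL agar per dish, dried 1 h at 37 °C. Punched wells loaded with test compound in DMSO at its MIC. DMSO-only control. Triplicate plates held 3-4 days at 37 °C. Inhibition zone diameter measured.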

Staphylococcus aureus [9] = experiment: Antibacterial activity against Staphylococcus aureus ATCC 25923 after 16 to 18 hrs by serial plate dilution method
[10] = system: Mycolicibacterium smegmatis; experiment: Antitubercular activity against Mycobacterium smegmatis ATCC 19420 after 7 days by resazurin assay; conditions: ATCC 19420, 168 h
Procedure, shortened: (§4)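 Middlebrook 7H9 broth with 10% OADC, culture adjusted to McFarland 2. 50 µL culture added to 150 µL fresh medium. Stocks at 2 mg/mL in DMF, tested first at 1, 10 and 100 µg/mL, then at 0.3125-5 µg/mL. DMF controls. After 7 days at 37 °C, 0.01% resazurin added. Blue-to-pink change read for MIC.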

[11] = system: Mycolicibacterium fortuitum; experiment: Antitubercular activity against Mycobacterium fortuitum ATCC 19542 after 7 days by resazurin assay; conditions: ATCC 19542, 168 h; procedure, shortened: as §4
[12] = system: Trichophyton mentagrophytes; experiment: Antifungal activity against Trichophyton mentagrophytes after 3 to 4 days by serial plate dilution method
Bacillus subtilis [13] = experiment: Antibacterial activity against Bacillus subtilis at MIC after 3 to 4 days; procedure, shortened: as §2
Talaromyces marneffei [14] = experiment: Antifungal activity against Penicillium marneffei after 3 to 4 days by serial plate dilution method
Klebsiella pneumoniae [15] = experiment: Antibacterial activity against Klebsiella pneumoniae at MIC after 3 to 4 days; procedure, shortened: as §2
Aspergillus fumigatus [16] = experiment: Antifungal activity against Aspergillus fumigatus NCIM N0.902 after 3 to 4 days by serial plate dilution method
Talaromyces marneffei [17] = experiment: Antifungal activity against Penicillium marneffei at MIC after 3 to 4 days; procedure, shortened: as §3
Candida albicans [18] = experiment: Antifungal activity against Candida albicans at MIC after 3 to 4 days; procedure, shortened: as §3
Pseudomonas aeruginosa [19] = experiment: Antibacterial activity against Pseudomonas aeruginosa ATCC 27853 after 16 to 18 hrs by […]
[20] = system: Trichophyton mentagrophytes; experiment: Antifungal activity against Trichophyton mentagrophytes at MIC after 3 to 4 days; procedure, shortened: as §3
[21] = system: Mycobacterium tuberculosis; experiment: Antitubercular activity against Mycobacterium tuberculosis H37Rv assessed as growth inhibition after 7 days by resazurin assay; procedure, shortened: as §1
Bacillus subtilis [22] = experiment: Antibacterial activity against Bacillus subtilis after 16 to 18 hrs by […]
Aspergillus flavus [23] = experiment: Antifungal activity against Aspergillus flavus NCIM N0.524 at MIC after 3 to 4 days; procedure, shortened: as §3
Escherichia coli [24] = experiment: Antibacterial activity against Escherichia coli ATCC 25922 at MIC after 3 to 4 days; procedure, shortened: as §2

SMILES	MIC (Aspergillus flavus [2])	MIC (Candida albicans [3])	MIC [4]	diameter of the inhibition zone (DIZ) (Staphylococcus aureus [5])	MIC (Klebsiella pneumoniae [6])	diameter of the inhibition zone (DIZ) (Pseudomonas aeruginosa [7])	diameter of the inhibition zone (DIZ) (Aspergillus fumigatus [8])	MIC [10]	MIC [11]	MIC [12]	diameter of the inhibition zone (DIZ) (Bacillus subtilis [13])	MIC (Talaromyces marneffei [14])	diameter of the inhibition zone (DIZ) (Klebsiella pneumoniae [15])	MIC (Aspergillus fumigatus [16])	diameter of the inhibition zone (DIZ) (Talaromyces marneffei [17])	diameter of the inhibition zone (DIZ) (Candida albicans [18])	diameter of the inhibition zone (DIZ) [20]	growth inhibition (GI) [21]	MIC (Bacillus subtilis [22])	diameter of the inhibition zone (DIZ) (Aspergillus flavus [23])	further results
Nc1nc(COC(=O)C2(c3ccc(Cl)cc3)CC2)cs1	25 µg/mL (≈ 81 µM)	25 µg/mL (≈ 81 µM)	1 µg/mL (≈ 3.24 µM)	11 mm	6.25 µg/mL (≈ 20.2 µM)	11 mm	<10 mm	1 µg/mL (≈ 3.24 µM)	1.25 µg/mL (≈ 4.05 µM)	25 µg/mL (≈ 81 µM)	11 mm	25 µg/mL (≈ 81 µM)	16 mm	25 µg/mL (≈ 81 µM)	<10 mm	<10 mm	<10 mm	90%	12.5 µg/mL (≈ 40.5 µM)	<10 mm	MIC (Escherichia coli [1]): 6.25 µg/mL (≈ 20.2 µM); MIC (Staphylococcus aureus [9]): 12.5 µg/mL (≈ 40.5 µM); MIC (Pseudomonas aeruginosa [19]): 12.5 µg/mL (≈ 40.5 µM); diameter of the inhibition zone (DIZ) (Escherichia coli [24]): 16 mm
Nc1nc(COC(=O)Cc2cccc(C(F)(F)F)c2)cs1	12.5 µg/mL (≈ 39.5 µM)	25 µg/mL (≈ 79 µM)	0.625 µg/mL (≈ 1.98 µM)	16 mm	12.5 µg/mL (≈ 39.5 µM)	16 mm	11 mm	10 µg/mL (≈ 31.6 µM)	10 µg/mL (≈ 31.6 µM)	12.5 µg/mL (≈ 39.5 µM)	16 mm	25 µg/mL (≈ 79 µM)	11 mm	12.5 µg/mL (≈ 39.5 µM)	<10 mm	<10 mm	11 mm	95%	6.25 µg/mL (≈ 19.8 µM)	11 mm	MIC (Escherichia coli [1]): 6.25 µg/mL (≈ 19.8 µM); MIC (Staphylococcus aureus [9]): 6.25 µg/mL (≈ 19.8 µM); MIC (Pseudomonas aeruginosa [19]): 6.25 µg/mL (≈ 19.8 µM); diameter of the inhibition zone (DIZ) (Escherichia coli [24]): 16 mm
Nc1nc(COC(=O)Cc2ccccc2OC(F)(F)F)cs1	6.25 µg/mL (≈ 18.8 µM)	6.25 µg/mL (≈ 18.8 µM)	5 µg/mL (≈ 15 µM)	11 mm	25 µg/mL (≈ 75.2 µM)	<10 mm	16 mm	> 100 µg/mL	> 100 µg/mL	6.25 µg/mL (≈ 18.8 µM)	11 mm	6.25 µg/mL (≈ 18.8 µM)	<10 mm	6.25 µg/mL (≈ 18.8 µM)	16 mm	16 mm	16 mm	<90%	12.5 µg/mL (≈ 37.6 µM)	16 mm	MIC (Escherichia coli [1]): 12.5 µg/mL (≈ 37.6 µM); MIC (Staphylococcus aureus [9]): 12.5 µg/mL (≈ 37.6 µM); MIC (Pseudomonas aeruginosa [19]): 25 µg/mL (≈ 75.2 µM); diameter of the inhibition zone (DIZ) (Escherichia coli [24]): 11 mm
Nc1nc(COC(=O)c2cc(F)cc(C(F)(F)F)c2)cs1	6.25 µg/mL (≈ 19.5 µM)	6.25 µg/mL (≈ 19.5 µM)	1 µg/mL (≈ 3.12 µM)	11 mm	25 µg/mL (≈ 78.1 µM)	11 mm	16 mm	> 100 µg/mL	10 µg/mL (≈ 31.2 µM)	6.25 µg/mL (≈ 19.5 µM)	11 mm	6.25 µg/mL (≈ 19.5 µM)	<10 mm	6.25 µg/mL (≈ 19.5 µM)	16 mm	16 mm	16 mm	90%	12.5 µg/mL (≈ 39 µM)	16 mm	MIC (Escherichia coli [1]): 25 µg/mL (≈ 78.1 µM); MIC (Staphylococcus aureus [9]): 12.5 µg/mL (≈ 39 µM); MIC (Pseudomonas aeruginosa [19]): 12.5 µg/mL (≈ 39 µM); diameter of the inhibition zone (DIZ) (Escherichia coli [24]): <10 mm
N#CCCc1cccc(C(=O)OCc2csc(N)n2)c1	6.25 µg/mL (≈ 21.8 µM)	12.5 µg/mL (≈ 43.5 µM)	0.625 µg/mL (≈ 2.18 µM)	16 mm	12.5 µg/mL (≈ 43.5 µM)	16 mm	<10 mm	1 µg/mL (≈ 3.48 µM)	10 µg/mL (≈ 34.8 µM)	25 µg/mL (≈ 87 µM)	16 mm	6.25 µg/mL (≈ 21.8 µM)	11 mm	25 µg/mL (≈ 87 µM)	16 mm	11 mm	<10 mm	95%	6.25 µg/mL (≈ 21.8 µM)	16 mm	MIC (Escherichia coli [1]): 6.25 µg/mL (≈ 21.8 µM); MIC (Staphylococcus aureus [9]): 6.25 µg/mL (≈ 21.8 µM); MIC (Pseudomonas aeruginosa [19]): 6.25 µg/mL (≈ 21.8 µM); diameter of the inhibition zone (DIZ) (Escherichia coli [24]): 16 mm
N#Cc1ccccc1C(=O)OCc1csc(N)n1	12.5 µg/mL (≈ 48.2 µM)	6.25 µg/mL (≈ 24.1 µM)	5 µg/mL (≈ 19.3 µM)	11 mm	12.5 µg/mL (≈ 48.2 µM)	16 mm	11 mm	> 100 µg/mL	> 100 µg/mL	25 µg/mL (≈ 96.4 µM)	<10 mm	25 µg/mL (≈ 96.4 µM)	11 mm	12.5 µg/mL (≈ 48.2 µM)	<10 mm	16 mm	<10 mm	<90%	25 µg/mL (≈ 96.4 µM)	11 mm	MIC (Escherichia coli [1]): 6.25 µg/mL (≈ 24.1 µM); MIC (Staphylococcus aureus [9]): 12.5 µg/mL (≈ 48.2 µM); MIC (Pseudomonas aeruginosa [19]): 6.25 µg/mL (≈ 24.1 µM); diameter of the inhibition zone (DIZ) (Escherichia coli [24]): 16 mm
Nc1nc(COC(=O)c2cccs2)cs1	25 µg/mL (≈ 104 µM)	12.5 µg/mL (≈ 52 µM)	10 µg/mL (≈ 41.6 µM)	11 mm	25 µg/mL (≈ 104 µM)	16 mm	16 mm	10 µg/mL (≈ 41.6 µM)	10 µg/mL (≈ 41.6 µM)	6.25 µg/mL (≈ 26 µM)	<10 mm	25 µg/mL (≈ 104 µM)	<10 mm	6.25 µg/mL (≈ 26 µM)	<10 mm	11 mm	16 mm	<90%	25 µg/mL (≈ 104 µM)	<10 mm	MIC (Escherichia coli [1]): 6.25 µg/mL (≈ 26 µM); MIC (Staphylococcus aureus [9]): 12.5 µg/mL (≈ 52 µM); MIC (Pseudomonas aeruginosa [19]): 6.25 µg/mL (≈ 26 µM); diameter of the inhibition zone (DIZ) (Escherichia coli [24]): 16 mm
Nc1nc(COC(=O)c2cccc([N+](=O)[O-])c2Cl)cs1	25 µg/mL (≈ 79.7 µM)	25 µg/mL (≈ 79.7 µM)	0.625 µg/mL (≈ 1.99 µM)	11 mm	6.25 µg/mL (≈ 19.9 µM)	<10 mm	<10 mm	1 µg/mL (≈ 3.19 µM)	10 µg/mL (≈ 31.9 µM)	25 µg/mL (≈ 79.7 µM)	11 mm	12.5 µg/mL (≈ 39.8 µM)	16 mm	25 µg/mL (≈ 79.7 µM)	11 mm	<10 mm	<10 mm	90%	12.5 µg/mL (≈ 39.8 µM)	<10 mm	MIC (Escherichia coli [1]): 12.5 µg/mL (≈ 39.8 µM); MIC (Staphylococcus aureus [9]): 12.5 µg/mL (≈ 39.8 µM); MIC (Pseudomonas aeruginosa [19]): 25 µg/mL (≈ 79.7 µM); diameter of the inhibition zone (DIZ) (Escherichia coli [24]): 11 mm
Cc1cc(C2CCCCC2)n(O)c(=O)c1.NCCO [CICLOPIROX OLAMINE]	6.25 µg/mL	6.25 µg/mL					25 mm			6.25 µg/mL		6.25 µg/mL		6.25 µg/mL	20 mm	20 mm	27 mm			25 mm	
O=C(O)c1cn(C2CC2)c2cc(N3CCNCC3)c(F)cc2c1=O [CIPROFLOXACIN]				22 mm	6.25 µg/mL (≈ 18.9 µM)	16 mm					21 mm		23 mm						1.56 µg/mL (≈ 4.71 µM)		diameter of the inhibition zone (DIZ) (Escherichia coli [24]): 30 mm
NNC(=O)c1ccncc1 [ISONIAZID]			0.7 µg/mL (≈ 5.1 µM)					50 µg/mL (≈ 365 µM)	12.5 µg/mL (≈ 91.1 µM)									95%			
CO[C@H]1/C=C/O[C@@]2(C)Oc3c(C)c(O)c4c(O)c(c(/C=N/N5CCN(C)CC5)c(O)c4c3C2=O)NC(=O)/C(C)=C\C=C\[C@H](C)[C@H](O)[C@@H](C)[C@@H](O)[C@@H](C)[C@H](OC(C)=O)[C@@H]1C [RIFAMPIN]			0.5 µg/mL (≈ 0.608 µM)					1.5 µg/mL (≈ 1.82 µM)	1.5 µg/mL (≈ 1.82 µM)									95%			
